Article PMC3344817 (ChemMedChem, 2011)

Columns and labels:
Molt 4/C8 T-lymphocytes = assay: Cytotoxicity; format: cell-based, human; settings: for RP (relative potency), Molt 4/C8 cells: IC50 of 2 divided by IC50 of the compound; for IC50: Homo sapiens, Molt4/C8, 72 h, read-out: IC50, Molt 4/C8 cells
CEM T-lymphocytes = assay: Cytotoxicity; format: cell-based, human; settings: IC50 of 2 divided by IC50 of the compound
L1210 cells = assay: Cytotoxicity; format: cell-based, murine; settings: for RP (relative potency), L1210 cells: IC50 of 2 divided by IC50 of the compound; for IC50: Mus musculus, L1210, 48 h, read-out: IC50, L1210 cells
CEM = assay: CC50 by flow cytometry with propidium iodide, CEM; format: cell-based, human; settings: CC50 toward NIH-3T3 fibroblasts / CC50 toward CEM
How it was run: (§1)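 Non-adherent lymphoma/leukaemia cells in RPMI were given a range of test compound concentrations (DMSO solution) for 22 h at 37°C. Plasma membrane disruption was scored by flow cytometry with propidium iodide to derive CC50, and values are the mean of three independent experiments. SI = CC50 toward NIH-3T3 fibroblasts ÷ CC50 toward the given non-adherent line.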

EL-4 = assay: CC50 by flow cytometry with propidium iodide, EL-4; format: cell-based, murine
How it was run: as §1

JURKAT = assay: CC50 by flow cytometry with propidium iodide, JURKAT; format: cell-based, human
How it was run: as §1

Nalm6 = assay: CC50 by flow cytometry with propidium iodide, Nalm6; format: cell-based, human
How it was run: as §1

Sup-T1 = assay: CC50 by flow cytometry with propidium iodide, Sup-T1; format: cell-based, human
How it was run: as §1

[1] = CC50 by flow cytometry with propidium iodide, NIH-3T3 fibroblasts; format: cell-based, murine; settings: mouse, NIH-3T3 fibroblasts (non-malignant)
How it was run: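 Adherent NIH-3T3 fibroblasts in DMEM received a range of test compound concentrations (DMSO solution) for 22 h at 37°C. CC50 was obtained by flow cytometry with propidium iodide, scoring plasma membrane disruption. Values are the mean of three independent experiments.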

[2] = system: JURKAT, Nalm-6, SUP-T1, or CEM cells; assay: Flow cytometry analysis of apoptosis and necrosis; format: cell-based, human; settings: after 20 h; relative to the percentage at 8 h; four non-adherent cell lines
How it was run: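 Test compound was incubated with JURKAT, Nalm-6, SUP-T1 or CEM cells in RPMI. After 8 and 20 h, cells were stained with Annexin-V-FITC plus propidium iodide. Flow cytometry gave the percentages of apoptotic, necrotic and viable cells.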

human tumor cell lines = assay: US National Cancer Institute human tumor cell line screen; format: cell-based; settings: 48 h; Figure 4

| Structure (SMILES) | RP (relative potency), Molt 4/C8 cells (Molt 4/C8 T-lymphocytes) | RP (relative potency), CEM cells (CEM T-lymphocytes) | RP (relative potency), L1210 cells (L1210 cells) | IC50 (Molt 4/C8 T-lymphocytes) [nM] | IC50 (L1210 cells) [nM] | other results |
| --- | --- | --- | --- | --- | --- | --- |
| O=C1C(=Cc2ccccc2)CN(C(=O)c2cccc(C(=O)N3CC(=Cc4ccccc4)C(=O)C(=Cc4ccccc4)C3)c2)CC1=Cc1ccccc1 [Compound 1j, 1,3-Bis-[(3,5-dibenzylidene-4-oxo-piperidin-1-yl)-1-carbonyl]benzene] | 0.7 | 0.1 | 0.1 | – | – | – |
| N[C@@H](Cc1ccc(N(CCCl)CCCl)cc1)C(=O)O [Melphalan, reference compound] | – | – | – | 3240 ± 790 | – | – |
| O=C1C(=Cc2ccccc2)CN(C(=O)CCCCCCC(=O)N2CC(=Cc3ccccc3)C(=O)C(=Cc3ccccc3)C2)CC1=Cc1ccccc1 [Compound 1e, 1,8-Bis-(3,5-dibenzylidene-4-oxo-piperidin-1-yl)octane-1,8-dione] | 5.3 | 0.8 | 0.5 | 1530 ± 540 | 15300 ± 4200 | – |
| O=C1C(=Cc2ccccc2)CN(C(=O)c2ccccc2C(=O)N2CC(=Cc3ccccc3)C(=O)C(=Cc3ccccc3)C2)CC1=Cc1ccccc1 [Compound 1i, 1,2-Bis-[(3,5-dibenzylidene-4-oxo-piperidin-1-yl)-1-carbonyl]benzene] | 9.5 | 1.3 | 1.9 | – | – | – |
| O=C1C(=Cc2ccccc2)CN(C(=O)C(=O)N2CC(=Cc3ccccc3)C(=O)C(=Cc3ccccc3)C2)CC1=Cc1ccccc1 [Compound 1a, 1,2-Bis(3,5-dibenzylidene-4-oxo-piperidin-1-yl)ethane-1,2-dione] | 18 | 2.5 | 1.8 | 460 ± 110 | 4460 ± 230 | SI (selectivity index), CEM (CEM): 376; SI (selectivity index), EL-4 (EL-4; CC50 toward NIH-3T3 fibroblasts / CC50 toward EL-4): 412; CC50 (EL-4; Mus musculus, EL4, 22 h, read-out: CC50, EL-4): 31 nM; SI (selectivity index), JURKAT (JURKAT; CC50 toward NIH-3T3 fibroblasts / CC50 toward JURKAT): 441; CC50 (JURKAT; Homo sapiens, Jurkat, 22 h, read-out: CC50, JURKAT): 29 nM; SI (selectivity index), Nalm6 (Nalm6; CC50 toward NIH-3T3 fibroblasts / CC50 toward Nalm6): 581; CC50 (Nalm6; Homo sapiens, NALM-6, 22 h, read-out: CC50, Nalm6): 22 nM; SI (selectivity index), Sup-T1 (Sup-T1; CC50 toward NIH-3T3 fibroblasts / CC50 toward Sup-T1): 33; CC50 (Sup-T1; Homo sapiens, SUP-T1, 22 h, read-out: CC50, Sup-T1): 384 nM; CC50 at 22 h [1]: 12800 nM; apoptotic cells [2]: doubling; IC50 towards human tumor cell lines, comparison (human tumor cell lines): generally displays lower IC50 values than 1 b |
| O=C1C(=Cc2ccccc2)CN(C(=O)CCCC(=O)N2CC(=Cc3ccccc3)C(=O)C(=Cc3ccccc3)C2)CC1=Cc1ccccc1 [Compound 1d, 1,5-Bis-(3,5-dibenzylidene-4-oxo-piperidin-1-yl)pentane-1,5-dione] | 5.0 | 0.9 | 0.7 | 1610 ± 50 | 11500 ± 300 | – |
| O=C1C(=Cc2ccccc2)CN(C(=O)C#CC(=O)N2CC(=Cc3ccccc3)C(=O)C(=Cc3ccccc3)C2)CC1=Cc1ccccc1 [Compound 1g, 1,4-Bis-(3,5-dibezylidene-4-oxo-piperidin-1-yl)-but-2-yne-1,4-dione] | 5.4 | 0.6 | 0.8 | – | – | – |
| O=C1C(=Cc2ccccc2)CN(C(=O)CCC(=O)N2CC(=Cc3ccccc3)C(=O)C(=Cc3ccccc3)C2)CC1=Cc1ccccc1 [Compound 1c, 1,4-Bis-(3,5-dibenzylidene-4-oxo-piperidin-1-yl)butane-1,4-dione] | 14 | 1.5 | 0.6 | 570 ± 160 | 14000 ± 1200 | – |
| O=C1C(=Cc2ccccc2)CN(C(=O)CC(=O)N2CC(=Cc3ccccc3)C(=O)C(=Cc3ccccc3)C2)CC1=Cc1ccccc1 [Compound 1b, 1,3-Bis-(3,5-dibenzylidene-4-oxo-piperidin-1yl)propane-1,3-dione] | 115 | 9.3 | 6.5 | 70 ± 10 | 1230 ± 380 | – |
| O=C1C(=Cc2ccccc2)CN(C(=O)C=CC(=O)N2CC(=Cc3ccccc3)C(=O)C(=Cc3ccccc3)C2)CC1=Cc1ccccc1 [1 f, 1,4-Bis-(3,5-dibenzylidene-4-oxo-piperidin-1-yl)but-2-ene-1,4-dione] | 1.8 | 0.2 | 0.3 | 4400 ± 2950 | 28900 ± 2000 | – |
| O=C1C(=Cc2ccccc2)CN(C(=O)C=CC=CC(=O)N2CC(=Cc3ccccc3)C(=O)C(=Cc3ccccc3)C2)CC1=Cc1ccccc1 [Compound 1h, 1,6-Bis-(3,5-dibenzylidene-4-oxo-piperidin-1-yl)-hexa-2,4-diene-1,6-dione] | 0.3 | 0.1 | 0.1 | 25100 ± 15800 | 79000 ± 10200 | – |
